{"source": "ChEMBL document CHEMBL4613249", "about": "“Serendipitous Discovery of Leucine and Methionine Depletion Agents during the Search for Polyamine Transport Inhibitors” (J Med Chem, 2020)", "key": {"[1]": {"system": "CHO-MG", "experiment": "Cytotoxicity against CHO-MG cells assessed as reduction in cell viability after 48 hrs by MTS assay", "assay_type": "cell-based", "conditions": "Cricetulus griseus", "summary_of_the_method": "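Cells in RPMI 1640 with 10% FBS, 1% penicillin/streptomycin, 37°C, 5% CO2, with aminoguanidine (1 mM for CHO K1 and CHO-MG, 250 μM for L3.6pl). Plated overnight at 1000 cells/well (CHO lines) or 500 cells/well (L3.6pl). Compound in PBS added, 48 h exposure. Growth read as MTS formazan absorbance at 490 nm. IC50 is the dose giving 50% relative growth versus untreated control. Run twice in triplicate.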"}, "[2]": {"system": "L3.6pl", "experiment": "Cytotoxicity against human L3.6PL cells assessed as reduction in cell viability at 0.25 to 20 uM measured after 24 to 72 hrs by MTS assay", "assay_type": "cell-based", "summary_of_the_method": "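Time course in L3.6pl cells, 500 cells/well, with compound alone for 24, 48 and 72 h exposure at 37°C. Growth by MTS absorbance at 490 nm relative to untreated control.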"}, "[3]": {"system": "L3.6pl", "experiment": "Effect on polyamine level in human L3.6PL cells assessed as decrease in intracellular spermine level at 2 to 7 uM measured after 72 hrs in presence of amine oxidase suppressor aminoguanidine by LCMS analysis", "assay_type": "functional, cell-based", "conditions": "in the assay text read “by N-dansylation and HPLC analysis” for “by LCMS analysis”", "summary_of_the_method": "(§1)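 L3.6pl cells, 50,000 cells/mL in 10 mL per Petri dish with 1 mM aminoguanidine, plated overnight. Dosed with compound at 2, 5 or 7 μM from PBS stocks, then 72 h at 37°C. Intracellular polyamines measured by N-dansylation and HPLC, in duplicate, as nmol/mg protein against a parallel untreated control.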"}, "[4]": {"target": "Large neutral amino acids transporter small subunit 1 (Homo sapiens) (UniProt Q01650)", "sequence (Q01650 whole entry)": "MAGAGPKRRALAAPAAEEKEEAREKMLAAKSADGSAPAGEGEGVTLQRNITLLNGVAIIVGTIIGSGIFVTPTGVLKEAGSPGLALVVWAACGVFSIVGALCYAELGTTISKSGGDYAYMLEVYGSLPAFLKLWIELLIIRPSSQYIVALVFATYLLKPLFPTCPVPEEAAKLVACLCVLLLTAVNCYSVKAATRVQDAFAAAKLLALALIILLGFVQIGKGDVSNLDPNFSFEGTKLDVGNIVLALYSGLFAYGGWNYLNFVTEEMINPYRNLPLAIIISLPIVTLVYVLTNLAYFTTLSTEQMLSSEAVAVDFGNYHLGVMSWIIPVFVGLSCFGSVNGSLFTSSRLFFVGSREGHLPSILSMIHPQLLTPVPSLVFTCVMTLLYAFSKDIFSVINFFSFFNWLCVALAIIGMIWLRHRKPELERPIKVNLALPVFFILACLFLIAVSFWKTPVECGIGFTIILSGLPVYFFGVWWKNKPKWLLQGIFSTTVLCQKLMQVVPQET", "experiment": "Inhibition of LAT1-mediated amino acid transport in human L3.6PL cells assessed as reduction in intracellular methionine level by measuring methionine level per mg protein in cell lysate at 5 uM measured after 72 hrs by LCMS analysis (reference value: 167 +/- 67 pmol/mg)", "assay_type": "cell-based", "summary_of_the_method": "(§2)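 L3.6pl cells (50,000 cells/mL, 10 mL, 1 mM aminoguanidine) were seeded in poly-lysine-treated 9 cm dishes and incubated overnight at 37°C. They were then dosed with compound at 2, 5 or 7 μM from PBS stocks (2, 5, 7 mM) and incubated 72 h. Runs were done in triplicate, with amino acid levels per mg protein.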"}, "[5]": {"system": "L3.6pl", "experiment": "Effect on polyamine level in human L3.6PL cells assessed as decrease in intracellular spermidine level at 2 to 7 uM measured after 72 hrs in presence of amine oxidase suppressor aminoguanidine by LCMS analysis", "assay_type": "functional, cell-based", "conditions": "in the assay text read “by N-dansylation and HPLC analysis” for “by LCMS analysis”", "summary_of_the_method": "as §1"}, "[6]": {"system": "CHO-MG", "experiment": "Induction of polyamine efflux in aminoguanidine pretreated CHO-MG cells assessed as reduction in cell viability measured after 72 hrs in presence of putrescine by MTS assay", "assay_type": "ADME, cell-based, Cricetulus griseus", "conditions": "chinese hamster"}, "[7]": {"target": "Large neutral amino acids transporter small subunit 1 (Homo sapiens) (UniProt Q01650)", "experiment": "Inhibition of LAT1-mediated amino acid transport in human L3.6PL cells assessed as reduction in intracellular leucine level by measuring leucine level per mg protein in cell lysate at 2 uM measured after 72 hrs by LCMS analysis (reference value: 232 +/- 10 pmol/mg)", "assay_type": "cell-based", "summary_of_the_method": "as §2"}, "[8]": {"system": "L3.6pl", "experiment": "Cytotoxicity against human L3.6PL cells assessed as reduction in cell viability measured after 72 hrs by MTS assay", "assay_type": "cell-based", "summary_of_the_method": "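L3.6pl cells, 500 cells/well in RPMI 1640 with 10% FBS and 250 μM aminoguanidine, plated overnight. Compound in PBS added, then 72 h at 37°C. MTS absorbance at 490 nm. IC50 is the dose giving 50% relative growth versus untreated control. Run twice in triplicate.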"}, "[9]": {"experiment": "Selectivity index, ratio of IC50 for cytotoxicity against CHO-MG cells assessed as reduction in cell viability after 48 hrs by MTS assay to IC50 for […] human L3.6PL cells assessed as reduction in cell viability after 48 hrs by MTS assay", "summary_of_the_method": "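The ratio is of 48 h IC50 values from MTS growth assays. CHO K1/CHO-MG cells were plated at 1000 cells/well and L3.6pl at 500 cells/well, drug in PBS was added after overnight incubation, and absorbance was read at 490 nm. IC50 is 50% growth versus untreated control; runs were done twice in triplicate.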"}, "[10]": {"system": "CHO-MG", "experiment": "Induction of polyamine efflux in aminoguanidine pretreated CHO-MG cells assessed as reduction in cell viability measured after 72 hrs in presence of spermidine by MTS assay", "assay_type": "ADME, cell-based, Cricetulus griseus", "conditions": "chinese hamster"}, "[11]": {"system": "L3.6pl", "experiment": "Effect on polyamine level in human L3.6PL cells assessed as acetyl spermine level per mg protein in supernatant at 2 uM measured after 72 hrs in presence of amine oxidase suppressor aminoguanidine by LCMS analysis (reference value: 77 +/- 43 pmol/mg)", "assay_type": "functional"}, "[12]": {"system": "L3.6pl", "experiment": "Effect on polyamine level in human L3.6PL cells assessed as spermine level per mg protein in supernatant at 2 uM measured after 72 hrs in presence of amine oxidase suppressor aminoguanidine by LCMS analysis (reference value: 6152 +/- 5596 pmol/mg)", "assay_type": "functional"}, "[13]": {"system": "CHO-K1", "experiment": "Potentiation of 0.5 uM N-(anthracenylmethyl) homospermidine-induced toxicity in CHOK1 cells assessed as increase in Ant-44-induced reduction in cell growth measured after 48 hrs in presence of amine oxidase suppressor aminoguanidine by MTS assay", "assay_type": "functional, cell-based", "conditions": "Cricetulus griseus", "summary_of_the_method": "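CHO K1 cells were pretreated 24 h with 1 mM aminoguanidine, then given fixed Ant-44 (0.5 μM) plus increasing compound (up to 5 μM) for 48 h at 37°C. MTS growth was read, with EC50 defined as the dose halving growth relative to Ant-44 alone. Runs were done twice in triplicate, with SD.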"}, "[14]": {"system": "L3.6pl", "experiment": "Effect on polyamine level in human L3.6PL cells assessed as decrease in intracellular spermine level at 7 uM measured after 72 hrs in presence of amine oxidase suppressor aminoguanidine by LCMS analysis relative to control", "assay_type": "functional", "set-up": "scale not given: the % may be the effect or the level left", "summary_of_the_method": "as §1"}, "[15]": {"system": "L3.6pl", "experiment": "Effect on polyamine level in human L3.6PL cells assessed as putrescine level per mg protein in supernatant at 2 uM measured after 72 hrs in presence of amine oxidase suppressor aminoguanidine by LCMS analysis (reference value: 977 +/- 522 pmol/mg)", "assay_type": "functional"}, "[16]": {"system": "L3.6pl", "experiment": "Effect on polyamine level in human L3.6PL cells assessed as decrease in intracellular spermine level at 1 uM measured after 72 hrs in presence of amine oxidase suppressor aminoguanidine and Ant-44 by LCMS analysis", "assay_type": "functional, cell-based", "summary_of_the_method": "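L3.6pl cells dosed with Ant-44 fixed at 2 μM plus increasing compound for 72 h at 37°C. Intracellular polyamines and Ant-44 given as nmol/mg protein, in duplicate, with a parallel untreated control.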"}, "[17]": {"system": "L3.6pl", "experiment": "Effect on polyamine level in human L3.6PL cells assessed as methionine level human L3.6PL cells assessed per mg protein in supernatant at 5 uM pretreated with aminoguanidine for 24 hrs followed by compound treatment after 72 hrs by LCMS analysis (reference value: 22834 +/- 1984 pmol/mg)", "assay_type": "functional"}, "[18]": {"system": "CHO-K1", "experiment": "Inhibition of polyamine transporter in CHOK1 cells assessed as rescue of 2.4 uM N-(anthracenylmethyl) homospermidine-induced toxicity by measuring cell growth at 7 uM measured after 48 hrs in presence of amine oxidase suppressor aminoguanidine by MTS assay (reference value: 23%)", "assay_type": "cell-based", "set-up": "scale not given: the % may be the effect or the level left", "conditions": "Cricetulus griseus", "summary_of_the_method": "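CHO K1 cells (1000 cells/well, aminoguanidine 1 mM preincubation) were given a toxic Ant-44 dose (2.4 μM) with candidate compound at 5 or 7 μM. Cells were incubated 48 h at 37°C, and relative growth versus untreated control was read by MTS.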"}}, "note": "Active and inactive are the calls of the source."}
{"compound": "CC(C)CCN1CCN([C@@H](CNCc2ccccc2)CC2CCCCC2)C[C@@H]1CC(C)C", "values": [{"measurement": "IC50", "setting": "[1]", "value": 8.93, "unit": "µM"}, {"measurement": "Activity", "setting": "[2]", "value": "Toxic"}, {"measurement": "Activity", "setting": "[3]", "value": "Active"}, {"measurement": "Activity", "setting": "[4]", "value": 41, "unit": "pmol/mg"}, {"measurement": "Activity", "setting": "[5]", "value": "Active"}, {"measurement": "Activity", "setting": "[6]", "value": "Active"}, {"measurement": "Activity", "setting": "[7]", "value": 152, "unit": "pmol/mg"}, {"measurement": "IC50", "setting": "[8]", "value": 5.9, "unit": "µM"}, {"measurement": "Ratio IC50", "setting": "[9]", "value": 2}, {"measurement": "Activity", "setting": "[10]", "value": "Active"}, {"measurement": "Activity", "setting": "[11]", "value": 49, "unit": "pmol/mg"}, {"measurement": "Activity", "setting": "[12]", "value": 2532, "unit": "pmol/mg"}, {"measurement": "Activity", "setting": "[13]", "value": "Dose-dependent effect"}, {"measurement": "EC50", "setting": "[13]; CHO-K1, 48 h", "value": 0.06, "unit": "µM"}, {"measurement": "Activity", "setting": "[14]", "value": 30, "unit": "%"}, {"measurement": "Activity", "setting": "[15]", "value": 938, "unit": "pmol/mg"}, {"measurement": "Activity", "setting": "[16]", "value": "Active"}, {"measurement": "Activity", "setting": "[17]", "value": 64036, "unit": "pmol/mg"}, {"measurement": "Activity", "setting": "[18]", "value": 3, "unit": "%"}]}
